How the values were obtained:
[1] = target: T1, Xanthine dehydrogenase/oxidase (Homo sapiens, UniProt P47989); experiment: Inhibitory concentration against Xanthine oxidase; Not active at 50 ug/mL concentration; format: single protein
Outline: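 DMSO sample preincubated 15 min with xanthine oxidase (1 u/mL stock) in […] phosphate buffer pH 7.5. Started with 0.15 mM xanthine, run 30 min at 29 °C, stopped with 1 N HCl, A290 read. Compound blanks had HCl added before enzyme. Triplicates; % inhibition versus solvent control; IC50 by linear regression.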

[2] = Free radical scavenging assessed as DPPH color reduction
Outline: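 DMSO sample mixed in microplate with 0.1 M Tris-HCl pH 7.4 and 0.5 mM DPPH in absolute ethanol. Incubated 20 min in the dark, A517 read. Scavenging taken as % decolorization versus solvent control. SC50 by linear regression from at least five concentrations in triplicate.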

[3] = Inhibition of yeast Alpha-glucosidase; parameters: species or system Saccharomyces cerevisiae
Outline: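 Yeast α-glucosidase (0.74 u/mL) in 100 mM phosphate pH 7.0 with BSA and 0.20% sodium azide. DMSO sample incubated with enzyme 5 min, A405 zero read. Substrate added, 10 min at 26–28 °C, A405 re-read; increase used for % inhibition. Triplicates; IC50 by linear regression.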

[4] = target: T1, Xanthine dehydrogenase/oxidase; experiment: Inhibition of Xanthine oxidase; format: single protein
Outline: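 DMSO sample preincubated 15 min with xanthine oxidase (1 u/mL stock) in […] phosphate buffer pH 7.5. Started with 0.15 mM xanthine, run 30 min at 29 °C, stopped with 1 N HCl, A290 read. Triplicates; % inhibition versus solvent control; IC50 by linear regression.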

[5] = Free radical scavenging assessed as ABTS (2,2'-azinobis-(3-ethyl benz) thiazoline-6-sulfonic acid) color change
Outline: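 ABTS radical cation made by reacting 7 mM ABTS diammonium salt with 2.45 mM potassium persulfate overnight in the dark at room temp, then diluted in PBS pH 7.4 to A734 about 0.70. Sample added to diluted ABTS, A734 read within 1 min. Triplicates with blanks and controls. SC50 by linear regression from at least five concentrations.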

T1 sequence (P47989 whole entry): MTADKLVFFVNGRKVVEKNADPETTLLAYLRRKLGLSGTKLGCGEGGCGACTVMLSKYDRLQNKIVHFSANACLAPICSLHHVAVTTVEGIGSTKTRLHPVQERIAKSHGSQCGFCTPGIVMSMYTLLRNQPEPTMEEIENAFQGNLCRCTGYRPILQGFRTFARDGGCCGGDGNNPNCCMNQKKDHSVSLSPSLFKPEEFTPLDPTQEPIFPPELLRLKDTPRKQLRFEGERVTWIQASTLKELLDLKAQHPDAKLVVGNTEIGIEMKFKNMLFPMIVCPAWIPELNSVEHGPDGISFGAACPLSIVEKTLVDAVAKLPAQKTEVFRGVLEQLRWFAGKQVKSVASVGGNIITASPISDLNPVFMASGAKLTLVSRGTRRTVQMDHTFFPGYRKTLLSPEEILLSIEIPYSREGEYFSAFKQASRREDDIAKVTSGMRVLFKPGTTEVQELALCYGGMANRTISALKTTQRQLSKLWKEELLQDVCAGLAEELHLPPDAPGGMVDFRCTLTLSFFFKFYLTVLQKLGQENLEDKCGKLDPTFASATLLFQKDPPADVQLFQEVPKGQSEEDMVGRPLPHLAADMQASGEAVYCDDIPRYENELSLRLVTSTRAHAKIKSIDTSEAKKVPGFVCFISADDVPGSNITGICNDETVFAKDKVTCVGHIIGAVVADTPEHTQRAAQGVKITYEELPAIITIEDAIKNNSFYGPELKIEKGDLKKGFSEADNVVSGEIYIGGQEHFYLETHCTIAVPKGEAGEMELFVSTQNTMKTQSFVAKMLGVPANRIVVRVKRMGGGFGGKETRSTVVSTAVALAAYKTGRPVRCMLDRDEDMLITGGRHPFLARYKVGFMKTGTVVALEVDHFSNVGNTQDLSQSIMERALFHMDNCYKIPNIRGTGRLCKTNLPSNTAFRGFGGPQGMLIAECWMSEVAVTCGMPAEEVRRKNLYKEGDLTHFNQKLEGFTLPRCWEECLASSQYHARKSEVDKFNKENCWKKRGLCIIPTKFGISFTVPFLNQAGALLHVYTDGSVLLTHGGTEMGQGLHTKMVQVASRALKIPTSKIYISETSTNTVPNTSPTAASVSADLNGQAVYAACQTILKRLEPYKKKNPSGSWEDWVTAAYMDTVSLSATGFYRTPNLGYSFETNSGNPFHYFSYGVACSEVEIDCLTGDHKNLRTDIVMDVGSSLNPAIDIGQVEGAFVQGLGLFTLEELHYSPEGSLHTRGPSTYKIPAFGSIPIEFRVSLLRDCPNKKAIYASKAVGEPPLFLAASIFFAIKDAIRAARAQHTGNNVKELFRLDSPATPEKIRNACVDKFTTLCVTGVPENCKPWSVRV

| IC50 [1] | SC50 [2] [µM] | IC50 [3] [µM] | IC50 [4] [µM] | SC50 [5] [µM] | SMILES |
| --- | --- | --- | --- | --- | --- |
| Not Active | 13.5 | 178 | – | – | Oc1cc(O)c2c(c1)O[C@H](c1ccc(O)c(O)c1)[C@H](O)C2 [(-)-EPICATECHIN] |
| – | 7.51 | 12.6 | 102 | 11.3 | CCCCCCCCCCCCCC(=O)O[C@@H]1Cc2ccc(O)c(O)c2O[C@H]1c1ccc(O)c(O)c1 |
| – | 15.9 | – | – | 1.82 | Cc1c(C)c2c(c(C)c1O)CCC(C)(C(=O)O)O2 (stereo unspecified) |
| Not Active | 11.5 | 77.8 | – | – | O=C(O[C@@H]1Cc2ccc(O)c(O)c2O[C@H]1c1ccc(O)c(O)c1)c1ccccc1 |
| Not Active | 7.97 | 43.3 | – | – | O=C(O[C@@H]1Cc2ccc(O)c(O)c2O[C@H]1c1ccc(O)c(O)c1)c1ccccc1Cl |
| Not Active | 8.99 | 32.8 | – | – | O=C(O[C@@H]1Cc2ccc(O)c(O)c2O[C@H]1c1ccc(O)c(O)c1)c1ccc(F)cc1 |
| – | 5.17 | 9.56 | 94.7 | 10.1 | CCCCCCCCCCCCCCCC(=O)O[C@@H]1Cc2ccc(O)c(O)c2O[C@H]1c1ccc(O)c(O)c1 |
| Not Active | 6.72 | 82.3 | – | 14.6 | Oc1ccc([C@@H]2Oc3c(ccc(O)c3O)C[C@H]2O)cc1O |
| – | 8.89 | 46.2 | 139 | 14.1 | CCCC(=O)O[C@@H]1Cc2ccc(O)c(O)c2O[C@H]1c1ccc(O)c(O)c1 |
| – | 7.15 | 46.3 | 150 | 13 | CC(=O)O[C@@H]1Cc2ccc(O)c(O)c2O[C@H]1c1ccc(O)c(O)c1 |
| Not Active | 6.72 | 67.3 | – | – | COc1ccc(C(=O)O[C@@H]2Cc3ccc(O)c(O)c3O[C@H]2c2ccc(O)c(O)c2)cc1 |
| – | 6.68 | 49.3 | 129 | 14.4 | CCCCCC(=O)O[C@@H]1Cc2ccc(O)c(O)c2O[C@H]1c1ccc(O)c(O)c1 |
| – | 21.7 | – | – | – | CC(C)(Sc1cc(C(C)(C)C)c(O)c(C(C)(C)C)c1)Sc1cc(C(C)(C)C)c(O)c(C(C)(C)C)c1 |
| – | 6.07 | 13.5 | 112 | 17.5 | CCCCCCCCCC(=O)O[C@@H]1Cc2ccc(O)c(O)c2O[C@H]1c1ccc(O)c(O)c1 |
| – | 9.43 | 54.5 | 156 | 17.8 | CCCCCCCCCCCCCCCCCC(=O)O[C@@H]1Cc2ccc(O)c(O)c2O[C@H]1c1ccc(O)c(O)c1 |
| – | – | 50 | – | – | OC[C@H]1NC[C@H](O)[C@@H](O)[C@@H]1O [DUVOGLUSTAT] |
